Screening results deposited in PubChem BioAssay by Johns Hopkins Ion Channel Center.
Compounds with a hit are over-represented: about 3.8% of the library has one in this group of screens.
KCNQ1 block: inhibitors of human KCNQ1 potassium channel; 310,000 compounds, 1.3% hits; AID 2642; B-score at 10 µM; P51787; CHO-K1 KCNQ1, FluxOR thallium flux fluorescence; active compounds read high;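 active = compounds whose thallium flux B-score, printed positive for inhibition, exceeds three library SD while starting fluorescence stays within three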;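 note: channel opened by potassium depolarization with thallium stimulus after 20 min compound exposure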
KCNQ1 pot: potentiators or activators of human KCNQ1 potassium channel. P51787. B-score at 10 µM. CHO-K1 KCNQ1, thallium flux FluxOR fluorescence; active compounds read high. 310,000 compounds, 0.35% hits;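 active = fluorescence ratio B-score, a plate-corrected score, at least three library SD, with initial intensity B-score within 5 SD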
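Assay system: CHO-K1 cells stably expressing KCNQ1; Medium: assay buffer with matched DMSO; Also added: K+/Tl+ depolarizing stimulus; Dosing: single dose; Timing: dye 90 min, compound 20 min, room temperature; Measured by: kinetic FluxOR thallium fluorescence, 10-s 1-Hz baseline, 110-s post-stimulus read; Read-out: peak-minus-minimum fluorescence over initial fluorescence, negative-control normalized, B-scored.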
hERG protect: compounds protecting human hERG from proarrhythmic drug block; AID 1511; activation (rescue from dofetilide block), less the hit threshold, % at 10 µM; CHO-hERG, FluxOR thallium flux, dofetilide IC70 present; Q12809; 310,000 compounds, 0.51% hits;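 active = activation above the mean of controls blocked by dofetilide plus 5 SD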;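 note: thallium influx through hERG after potassium depolarization seen as dye fluorescence rise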
KCNK9 inh-1: inhibitors of human KCNK9 two-pore domain potassium channel. Q9NPC2. HEK293 KCNK9, FluxOR thallium flux fluorescence; active compounds read low. B-score at 10 µM. 310,000 compounds, 1.2% hits. AID 488922;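 active = ratio B-score over 3 SD below the library mean, with starting fluorescence within 5 SD of its mean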;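 note: negative B-score means less thallium flux so channel inhibition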
KCNK3 block: human KCNK3 channel inhibition, primary screen; 340,000 compounds, 0.84% hits; O14649; B-score at 10 µM; CHO-KCNK3 thallium flux, FluxOR fluorescence; active compounds read low;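 active = B-score under library mean minus 4 SD, starting fluorescence ratio at most library mean plus 5 SD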;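 note: more negative B-score means stronger inhibition of thallium flux through KCNK3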
Kir21 block: inhibitors of mouse Kir2.1 inward-rectifier potassium channel; P35561; HEK293-Kir2.1, FluxOR thallium flux fluorescence; active compounds read low; B-score at 10 µM; 310,000 compounds, 0.85% hits;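 active = fluorescence ratio B-score at or below minus 3 SD of library scores, with starting-brightness B-score within 2 SD, cut at about -4.2 in these data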;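 note: channel flux triggered by added potassium and thallium sulfate stimulus; B-score of peak minus minimum fluorescence over baseline after thallium stimulus; more negative B-score means stronger Kir2.1 block with less thallium influx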
hERG inh: blocks human hERG, in counter-screen for Kir2.1 inhibitors. shares compounds with Kir21 block. hERG-expressing cells, thallium flux. inhibition, % at 10 µM. 320 compounds, 20% hits. AID 2236;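 note: host cells are CHO cells stably expressing hERG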
KCNK9 inh-2: tests whether Kir2.1 inhibitors also affect human KCNK9. 320 compounds, 5% hits. inhibition, % at 10 µM. KCNK9-expressing cells, ion flux inhibition. shares compounds with Kir21 block
Kir21 ephys inh: mouse Kir2.1 inward rectifier channel inhibition; AID 463252; inhibition, % at 25 µM; shares compounds with Kir21 block; Kir2.1 cells, automated patch-clamp current inhibition; 320 compounds, 71% hits
KCNQ1 block val: confirmation of human KCNQ1 potassium channel inhibitors | KCNQ1 cell line, FluxOR thallium flux fluorescence | 1,600 compounds, 93% hits | inhibition, % at 10 µM | shares compounds with KCNQ1 block | AID 588353;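 active = primary screen active, with duplicate mean exceeding buffer control mean plus 3 SD of buffer wells, cut at about 28% in these data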
CHO Tl flux: counter-screen for KCNQ1 inhibitors: effect in parental CHO cells; fluorescence ratio (Tl flux) at 10 µM; parental CHO-K1, FluxOR thallium flux fluorescence ratio; active compounds read low; zero means no signal rise above baseline; 1,600 compounds, 21% hits; shares compounds with KCNQ1 block;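 active = mean of duplicate thallium-flux fluorescence ratios in parental host cells more than 5 SD below the buffer control mean, cut at about 0.38 in these data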;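 note: ratio is peak minus minimum fluorescence divided by baseline fluorescence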
KCNQ1 APC inh: human KCNQ1 inhibition validated by electrophysiology; shares compounds with KCNQ1 block; KCNQ1-CHO cells, automated patch clamp current; calls only at 10 µM; 490 compounds, 20% hits; AID 624120;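 active = KCNQ1 current drop exceeding 3 SD of negative control wells, seen in both duplicate runs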;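 note: steady state current during a 2 s step from -80 to +40 mV; negative values mean current inhibition and positive values mean potentiation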
KCNQ2 inh: rat KCNQ2 inhibition in KCNQ1 inhibitor specificity screen | shares compounds with KCNQ1 block | KCNQ2 cells, FluxOR thallium flux fluorescence | inhibition, % at 10 µM | 1,600 compounds, 71% hits | AID 651746;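 active = mean percent inhibition of the KCNQ2 thallium signal more than 5 SD above the buffer-only control wells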;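 note: KCNQ2 expressed in CHO cells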
Target sequence (O88943 whole entry, looked up): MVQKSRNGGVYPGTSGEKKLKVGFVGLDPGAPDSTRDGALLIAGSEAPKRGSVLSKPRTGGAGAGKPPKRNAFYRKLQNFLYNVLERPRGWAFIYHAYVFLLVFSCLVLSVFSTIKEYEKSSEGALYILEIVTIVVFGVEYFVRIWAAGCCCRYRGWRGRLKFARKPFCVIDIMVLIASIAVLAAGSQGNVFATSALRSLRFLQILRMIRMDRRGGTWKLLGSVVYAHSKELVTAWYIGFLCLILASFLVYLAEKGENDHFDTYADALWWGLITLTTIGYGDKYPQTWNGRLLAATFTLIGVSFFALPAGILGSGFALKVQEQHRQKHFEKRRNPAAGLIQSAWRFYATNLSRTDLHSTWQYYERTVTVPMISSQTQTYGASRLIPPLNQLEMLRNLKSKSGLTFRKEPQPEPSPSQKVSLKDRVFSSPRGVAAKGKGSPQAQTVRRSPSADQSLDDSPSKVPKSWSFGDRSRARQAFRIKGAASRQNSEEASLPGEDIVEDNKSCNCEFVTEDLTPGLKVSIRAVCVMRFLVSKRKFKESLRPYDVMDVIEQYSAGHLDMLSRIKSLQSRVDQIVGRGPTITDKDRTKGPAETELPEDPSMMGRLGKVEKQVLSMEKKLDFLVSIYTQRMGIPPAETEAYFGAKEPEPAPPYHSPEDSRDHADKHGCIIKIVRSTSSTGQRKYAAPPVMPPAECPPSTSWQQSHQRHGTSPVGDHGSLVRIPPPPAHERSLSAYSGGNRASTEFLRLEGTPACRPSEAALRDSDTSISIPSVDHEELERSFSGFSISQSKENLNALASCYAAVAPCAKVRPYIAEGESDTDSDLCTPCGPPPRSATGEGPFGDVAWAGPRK
KCNQ1 KCNE1 spec: selectivity of KCNQ1 inhibitors: inhibition of human KCNQ1/KCNE1 channel; shares compounds with KCNQ1 block; 1,600 compounds, 77% hits; KCNQ1/KCNE1 cells, FluxOR thallium flux fluorescence; inhibition, % at 10 µM; AID 652147;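 active = mean percent inhibition of duplicate wells above the buffer-only control mean plus 3 SD of those controls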
KCNK9 inh conf: confirmation of human KCNK9 potassium channel inhibitors. 4,900 compounds, 43% hits. HEK293 KCNK9 cells, FluxOR thallium flux fluorescence. inhibition, % at 10 µM. shares compounds with KCNK9 inh-1;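 active = thallium signal inhibited by more than 5 SD of the compound-free buffer control wells, on both duplicate plates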
Kir21 sel: mouse Kir2.1 off-target activity of KCNK9 modulators | shares compounds with KCNK9 inh-1 | Kir2.1 cells, FluxOR thallium flux fluorescence | inhibition, % at 10 µM | 4,900 compounds, 4% hits;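 active = thallium signal drop more than 5 SD beyond the mean of the no-compound control wells, seen in both duplicate plates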;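 note: signal is fluorescence rise after thallium addition divided by baseline fluorescence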
KCNK9 uninduced: second counter-screen for KCNK9 modulators: effect in non-induced cells. shares compounds with KCNK9 inh-1. non-induced KCNK9-HEK293, FluxOR thallium flux. inhibition, % at 10 µM. 4,900 compounds, 40% hits;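 active = thallium signal drop beyond 5 SD of the untreated control mean, on both duplicate plates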
KCNK3 inh conf: confirmation of human KCNK3 two-pore domain potassium channel inhibitors. CHO-KCNK3 thallium flux, FluxOR fluorescence; 0% buffer, 100% carvedilol maximal block. ratio percent of control, % at 10 µM. shares compounds with KCNK3 block. AID 651638. 2,400 compounds, 99% hits;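 active = ratio percent of control, averaged over triplicates, above buffer control mean plus 5 SD, cut at about 64% in these data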;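 note: ratio is the fluorescence rise from min to max over baseline after thallium stimulus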
KCNK3 noninduced: activity in cells without induced KCNK3 expression; shares compounds with KCNK3 block; non-induced KCNK3 parental cells, FluxOR thallium flux; active compounds read low; thallium flux ratio (lower = more inhibition) at 10 µM; 2,400 compounds, 40% hits; AID 651747;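 active = thallium flux ratio, averaged over three wells, more than 5 SD below the buffer control mean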;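 note: host cells are CHO cells without KCNK3 induction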
Each line names hits and unclear results; the compound was inactive in the other large screens (follow-up assays come after a bar, where shown). Unless noted, the rule behind the calls is not given here.

O=C1C(Nc2ccccc2)=C(N2CCCCC2)C(=O)c2ccccc21	none
Cc1cccc(OCC(=O)Oc2ccc(Cl)cc2)c1	none
O=S(=O)(c1cccc(NC(=S)Nc2ccc(Br)cc2Cl)c1)N1CCOCC1	KCNQ1 block 9 | KCNQ1 block val inactive | CHO Tl flux inactive | KCNQ2 inh inactive | KCNQ1 KCNE1 spec inactive
c1ccc(-c2cn3nc4c(nc3n2)CCCC4)cc1	KCNQ1 block 8 | KCNQ1 block val 40 | CHO Tl flux inactive | KCNQ2 inh 76% | KCNQ1 KCNE1 spec 76%
CCCOc1cccc(C(=O)NC(=S)Nc2cccc(C(F)(F)F)c2)c1	none | KCNK9 inh conf inactive | Kir21 sel inactive | KCNK9 uninduced inactive
Cc1ccc2nc(CCCc3nc4ccc(C)cc4[nH]3)[nH]c2c1	Kir21 block -8.6 | hERG inh inactive | KCNK9 inh-2 inactive | Kir21 ephys inh inactive
Fc1ccccc1OCCSc1nnnn1-c1ccccc1	none
S=C(NCCSCc1ccc(Cl)c(Cl)c1)Nc1ccccc1	KCNQ1 block 11 | KCNQ1 block val 76 | CHO Tl flux inactive | KCNQ2 inh 80% | KCNQ1 KCNE1 spec 65%
CN(C)CC/C=C1\c2ccccc2Sc2ccc(Cl)cc21	Kir21 block -8.1 | hERG inh 58% | KCNK9 inh-2 inactive | Kir21 ephys inh 28% | KCNK9 inh conf inactive | Kir21 sel 59% | KCNK9 uninduced inactive
O=C(NCc1ccco1)c1ccccc1Nc1ccc(F)cc1	KCNQ1 block 7 | KCNQ1 block val 105 | CHO Tl flux inactive | KCNQ1 APC inh active | KCNQ2 inh 63% | KCNQ1 KCNE1 spec 91%
CC(C)CCNC(=O)c1c(CSc2ccc(Cl)cc2)noc1C(=O)NCc1ccccc1	none | KCNK9 inh conf inactive | Kir21 sel inactive | KCNK9 uninduced inactive
O=C(c1ccc2c(c1)N(Cc1ccccc1)CCS2)N1CCCCC1	KCNK3 block -9.9, Kir21 block -5.8 | hERG inh inactive | KCNK9 inh-2 inactive | Kir21 ephys inh inactive | KCNK3 inh conf 124 | KCNK3 noninduced 0.13
COc1ccccc1C(=O)NCCCN1CCCC1=O	none
CC1CCCCC1NC(=O)C1CCN(S(=O)(=O)c2ccc(-n3cnnn3)cc2)CC1 (stereo unspecified)	none
N#CC(c1ccccc1)(c1ncc(C(F)(F)F)cc1Cl)N1CCOCC1 (stereo unspecified)	KCNQ1 block 6 | KCNQ1 block val 74 | CHO Tl flux inactive | KCNQ2 inh 99% | KCNQ1 KCNE1 spec 84%
O=C(Nc1nc(-c2ccccc2)c(-c2ccccc2)s1)c1ccc(S(=O)(=O)N2CCCCC2)cc1	none
Nc1nc(-c2cccs2)c(CC(=O)O)s1	none
CCc1nccn1CCC(=O)N1CCc2c([nH]c3ccccc23)C1CC(C)C (stereo unspecified)	none
CC(C)c1ccc(OCc2ccc(C(=O)NN3CCN(C)CC3)o2)cc1	none
CCN(CC)c1ccc(/C=N/OCC(=O)N2CCCc3ccccc32)cc1	none | KCNK9 inh conf inactive | Kir21 sel inactive | KCNK9 uninduced inactive
Cc1cc(=O)n(CC(=O)NC2CC2)c2c1c(C)nn2-c1ccccc1	KCNQ1 block 7 | KCNQ1 block val 80 | CHO Tl flux inactive | KCNQ2 inh inactive | KCNQ1 KCNE1 spec 94%
Cn1c(=O)cc(OCC(=O)N2CCN(c3cccc(C(F)(F)F)c3)CC2)c2ccccc21	none
CC(C)Oc1ccc(-c2nc(NCC3CCCO3)c3ccccc3n2)cc1 (stereo unspecified)	KCNQ1 block 8 | KCNQ1 block val 98 | CHO Tl flux inactive | KCNQ1 APC inh inactive | KCNQ2 inh 108% | KCNQ1 KCNE1 spec 120%
CCn1c(COc2ccccc2)nnc1SCc1ccc(C#N)cc1	Kir21 block -6.5 | hERG inh inactive | KCNK9 inh-2 inactive | Kir21 ephys inh 25%
COc1ccccc1N1CCN(C(C)C(=O)N2CC(C)OC(C)C2)CC1 (stereo unspecified)	none
